# Assay outcomes (PubChem)
# Redox H2O2 prof: compounds producing H2O2 with reducing agent – biochemical, NIH compound library profiling, artefact control for MLSCN library redox annotation, primary screen | DTT-dependent redox cycling H2O2, phenol red/HRP absorbance; 100% = 100 µM peroxide control, 0% = buffer | activation, % at 10 µM | 0.03% of 200,000 active | AID 878, 2007;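 active = activation of at least 50% relative to the plate's high and low controls in the primary single-dose screen; inactive = activation below 50%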;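 note: compound incubated with DTT at 0.8 mM final as the reducing agent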
# MPTP block: mitochondrial permeability transition pore inhibitors, primary screen, biochemical, isolated mouse mitochondria, absorbance; Ca2+ swelling absorbance, 30 min; inhibition, % at 10 µM; 1.4% of 360,000 active; AID 602449, 2012;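 active = inhibition of 50% or more, scaled per plate between neutral and stimulator controls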;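 note: 0% = DMSO wells given calcium and 100% = 1 mM EGTA wells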
# T cruzi inh: inhibitors of intracellular T. cruzi growth, primary screen, luminescence, NIH3T3 host cells | inhibition, % (test concentration not listed) | T. cruzi beta-gal in NIH3T3, 90 h | 1.4% of 300,000 active;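 active = mean inhibition across valid replicates above about 55%, limit read from the data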;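 note: signal also drops with host cell toxicity which is not excluded here; 0% = plate median of DMSO wells and 100% = zero luminescence signal; higher percent means less beta-gal luminescence so fewer parasites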
#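 System: NIH/3T3 fibroblasts plus reporter T. cruzi. Medium: DMEM plus 2% FBS. Probe or stimulus: 5000 reporter trypomastigotes per well. Compound: single 50 nL compound addition per well in DMSO. Incubation: co-culture of at least 90 h after 3 h attachment. Detection: GalScreen β-gal luminescence, detergent lysis, 60 min. Evaluation: parasite load inhibition, %.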
# Hep lipid drop: inhibitors of hepatocyte lipid droplet formation, primary screen, imaging, high-throughput imaging, BODIPY stain. AML12 mouse hepatocytes, oleate lipid droplets. inhibition, % at 6.5 µM. 0.4% of 240,000 active. AID 1656, 2009;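 active = lipid droplet intensity inhibited by at least 50%, with more than 500 cells counted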
#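 Technique: fluorescence imaging, 20x objective, two fields per well / Assay system: AML12 hepatocytes (mouse) / Measure: % inhibition of lipid droplet signal / Doses: 6.5 µM single-point dosing / Incubation: overnight exposure / Reagent: 100 µM oleic acid challenge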
# Lmaj promast: Leishmania major promastigote growth inhibition, primary screen; Leishmania major promastigotes, resazurin fluorescence viability; inhibition, % at 10 µM; 9% of 200,000 active; AID 1063, 2008; in the data active = inhibition above about 50%;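 note: promastigotes grown with compound for 44 hours at 28 °C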
# Starred values were filed as active, the others as inactive; ? = inconclusive; / = no result given. Many of the other results were omitted from the sample, so hits are more common in it than they were.
SMILES,Redox H2O2 prof,MPTP block,T cruzi inh,Hep lipid drop,Lmaj promast
Cc1ccc(OCCCn2ccnc2)cc1C,0.4,-0.3,41.5,10.4,99.6*
Cc1ccc(CNC(=O)COC(=O)c2ccc(S(=O)(=O)N(C)C)cc2)cc1,-1.4,-0.5,4.5,34.6,2.4
CCCCN1CC2=C(C1=O)C(c1ccc(O)cc1)NC(=O)N2C (centres undefined),-0.4,0.6,-10.7,5.5,-0.6
CCCC(=O)NC(c1ccc(Cl)cc1Cl)c1ccc2cccnc2c1O (centres undefined),/,4.3,63.5*,-35.9,/
COc1ccc(-n2nnc3c(SCC(=O)NCC4CCCO4)ncnc32)cc1 (centres undefined),0.9,2.7,/,/,74.6*
CCN1CCN(c2ccc(S(=O)(=O)N3CCOCC3)cc2NC(=O)c2cc(Cl)nc3ccccc23)CC1,/,-3.9,-2.8,/,/
CC(C)NC(=O)C1CCN(C2CCN(C(=O)c3scc4c3CCCC4)CC2)CC1,-1.3,0.9,8.6,-9.8,52.4*
O=C(c1ccco1)N1CCN(CCOCCOc2cccc3ccccc23)CC1,0.6,2.0,24.3,/,89.8*
Cc1cc[n+](C(C)C(=O)c2ccc(-c3ccccc3)cc2)cc1 (centres undefined),-0.5,-2.9,73.3*,3.3,89.9*
CC(NC(=O)Cn1ncc(Cl)c(Cl)c1=O)C12CC3CC(CC(C3)C1)C2 (centres undefined),0.5,2.6,32.2,2.3,100.3*
Brc1ccc(-c2csc(NNC3=NCCCCC3)n2)cc1,2.1,1.7,26.0,/,15.8
CCN(CC)CCN(Cc1cc2cc(C)c(C)cc2[nH]c1=O)C(=S)NCc1ccco1,-0.4,-1.3,46.7,5.0,60.0*
O=C(O)c1ccc(-c2nnn(Cc3cccc(C(F)(F)F)c3)n2)cc1,/,-0.5,-14.6,-24.9,/
CCOc1ccccc1NC(=O)C1C(c2ccccc2)C1(Cl)Cl (centres undefined),/,1.2,/,/,/
CCCc1cc(=O)oc2cc(OCC(=O)NCc3cccs3)ccc12,0.7,1.4,10.6,4.3,70.6*
O=C(CSc1nc2ncc(Cl)cc2[nH]1)N1CCC(Cc2ccccc2)CC1,/,1.9,/,/,/
COc1ccc(CCNC(=O)CSc2nnc3ccc(-c4cccnc4)nn23)cc1OC,-1.7,-0.4,-6.3,-0.1,3.6
O=C(COc1ccc(F)cc1)NCCN1CCCC1,/,0.0,-8.1,9.9,/
CCC1CCCCN1C(=O)c1ccc(OC2CCN(C(=O)CCOC)CC2)cc1 (centres undefined),/,0.0,21.5,-0.7,/
COCCSc1nnc(NC(=O)c2ccc(OC)c([N+](=O)[O-])c2)s1,-0.8,-1.2,-12.2,-11.1,5.2
CCC1C(c2ccccc2)N(C)C(c2ccccc2)CC1(O)c1ccccc1 (centres undefined),-0.2,4.5,59.5*,2.6,53.0*
CC[C@@H]1C=C(C)C[C@H](C)C[C@H](OC)[C@H]2O[C@@](O)(C(=O)C(=O)N3CCCC[C@H]3C(=O)O[C@H](/C(C)=C/[C@@H]3CC[C@@H](O)[C@H](OC)C3)[C@H](C)[C@@H](O)CC1=O)[C@H](C)C[C@@H]2OC,0.1,/,/,20.9,90.0*
CSCCC(=O)Nc1nc(-c2ccccn2)cs1,-0.2,-1.1,/,8.2,88.3*
CCCCn1c(N)c(S(=O)(=O)c2ccc(C)cc2)c2nc3ccccc3nc21,0.9,46.6,45.8,0.0,56.3*
COc1ccc(-c2[nH]c(-c3ccc(C)cc3)nc2SCC(=O)NC2CCCC2)cc1,-0.6,-1.0,17.7,-32.7,84.0*
SMILES,Redox H2O2 prof,MPTP block,T cruzi inh,Hep lipid drop,Lmaj promast
CCCOc1ccc(S(=O)(=O)NCCN2CCOCC2)c2ccccc12,0.6,-0.6,29.7,-17.7,65.8*
Cc1ccc(S(=O)(=O)NC(=O)C2(C)CCN2C(=O)C2CC2)cc1 (centres undefined),/,-2.1,/,/,/
NS(=O)(=O)c1ccc(CCn2c(=S)[nH]c3ccc(F)cc3c2=O)cc1,0.7,-0.7,0.1,25.6,75.7*
COc1cc(OC)c(NS(=O)(=O)c2cc(C(=O)OC(C)C(=O)NC3CC3)c(Cl)cc2Cl)cc1Cl (centres undefined),-0.9,0.2,6.4,-3.7,77.9*
Cc1nc(NC(=O)c2ccccc2O)sc1C,/,0.5,-2.2,/,/
COCCOC(=O)C1=C(C)NC(C)=C(C(=O)OC(C)C)C1c1cccc([N+](=O)[O-])c1 (centres undefined),-0.2,-0.7,62.0*,?,66.2*
CC(C)c1cc(N2CCN(C(=O)c3ccco3)CC2)n2c(nc3ccccc32)c1C#N,-1.2,-1.6,17.3,/,51.8*
C=CCN1C(c2ccc(Br)cc2)=CS/C1=C(/C#N)c1nnc(N2CCOCC2)n1-c1ccccc1,0.1,3.4,28.0,-6.9,56.2*
CCOc1cc(CNc2ccc(O)cc2)cc(Br)c1OCc1ccccc1F,2.0,-4.3,15.2,18.9,80.4*
Cc1cnc(NC(=O)c2cccc(S(=O)(=O)N3CC(C)OC(C)C3)c2)s1 (centres undefined),0.1,2.7,-9.4,6.8,15.0
CCN(CC)S(=O)(=O)c1ccc(N2CCOCC2)c(NC(=O)CCC2CCCCC2)c1,-0.3,0.4,5.0,1.9,9.7
O=[N+]([O-])c1ccc(NN=Cc2ccccc2)nc1,/,1.7,/,/,/
CC(C)c1ccc(CC(=O)N2CCC2(C)C(=O)NS(=O)(=O)c2cccc(C#N)c2)cc1 (centres undefined),/,1.3,/,/,/
CCn1nnc(-c2ccccc2NS(=O)(=O)c2ccc(C(=O)OC)cc2)n1,0.2,6.5,2.0,3.2,-1.1
COc1ccccc1NC(=O)Cn1nnc(-c2ccccc2NC(=O)c2cc3ccccc3oc2=O)n1,-1.6,2.4,-0.6,/,100.5*
COC(=O)c1ccc(COc2ccc(Cl)cc2)o1,/,0.7,-9.0,11.9,/
CCCn1c(=N)n(CC(=O)C(C)(C)C)c2ccccc21,-0.2,-3.1,6.7,/,81.0*
COc1ccccc1NC(=O)NC(=O)c1ccccc1,/,1.0,-8.5,-18.7,/
CCOC(=O)c1cc(-c2ccncc2)nc2c1c(C)nn2-c1ccccn1,2.3,0.3,-7.7,/,100.5*
CN1CCC(C2(O)c3ccccc3CCc3ccccc32)CC1,3.8,0.6,19.6,-3.1,5.0
CC(C)N1CCN(c2ccncc2S(=O)(=O)N2CCN(C)CC2)CC1,/,-1.2,/,/,/
Clc1cccc(-c2nc(NCc3cccnc3)c3ccccc3n2)c1,-3.0,0.3,28.3,/,86.5*
O=C(Nc1ccc(Oc2ccc(NC(=O)Nc3ccc([N+](=O)[O-])cc3)cc2)cc1)Nc1ccc([N+](=O)[O-])cc1,/,15.5,66.9*,-4.7,/
CCOC(=O)c1c(C)[nH]c(C)c1C(=O)COC(=O)/C=C/c1cccc(F)c1,0.1,-0.8,-38.0,-0.2,-0.2
CCn1c(=O)cc(OCC(=O)NCCc2cccc(C)c2)c2ccccc21,-1.7,4.7,26.1,-20.7,15.3
Cc1cc(C)c([N+](=O)[O-])cc1NC(=O)CCSc1ccccc1Cl,-0.2,48.7,30.4,-0.9,55.4*
c1ccc(CN2CCC(Nc3nc(-c4cccs4)nc4ccccc34)CC2)cc1,-1.7,5.7,49.8,-2.0,100.3*
COc1ccccc1NC(=O)C(=O)N/N=C/c1ccc([N+](=O)[O-])s1,-1.3,2.7,61.6*,-7.6,100.5*
